# Source: ChEMBL document CHEMBL1125911, “Synthesis and biological activity of new HMG-CoA reductase inhibitors. 3. Lactones of 6-phenoxy-3,5-dihydroxyhexanoic acids” (J Med Chem, 1991)
# What was measured:
# [1] = target: T1, 3-hydroxy-3-methylglutaryl-coenzyme A reductase (Rattus norvegicus, UniProt P51639); assay: In vitro inhibition of HMG-CoA reductase in solubilized rat liver.
# T1 sequence (P51639 whole entry): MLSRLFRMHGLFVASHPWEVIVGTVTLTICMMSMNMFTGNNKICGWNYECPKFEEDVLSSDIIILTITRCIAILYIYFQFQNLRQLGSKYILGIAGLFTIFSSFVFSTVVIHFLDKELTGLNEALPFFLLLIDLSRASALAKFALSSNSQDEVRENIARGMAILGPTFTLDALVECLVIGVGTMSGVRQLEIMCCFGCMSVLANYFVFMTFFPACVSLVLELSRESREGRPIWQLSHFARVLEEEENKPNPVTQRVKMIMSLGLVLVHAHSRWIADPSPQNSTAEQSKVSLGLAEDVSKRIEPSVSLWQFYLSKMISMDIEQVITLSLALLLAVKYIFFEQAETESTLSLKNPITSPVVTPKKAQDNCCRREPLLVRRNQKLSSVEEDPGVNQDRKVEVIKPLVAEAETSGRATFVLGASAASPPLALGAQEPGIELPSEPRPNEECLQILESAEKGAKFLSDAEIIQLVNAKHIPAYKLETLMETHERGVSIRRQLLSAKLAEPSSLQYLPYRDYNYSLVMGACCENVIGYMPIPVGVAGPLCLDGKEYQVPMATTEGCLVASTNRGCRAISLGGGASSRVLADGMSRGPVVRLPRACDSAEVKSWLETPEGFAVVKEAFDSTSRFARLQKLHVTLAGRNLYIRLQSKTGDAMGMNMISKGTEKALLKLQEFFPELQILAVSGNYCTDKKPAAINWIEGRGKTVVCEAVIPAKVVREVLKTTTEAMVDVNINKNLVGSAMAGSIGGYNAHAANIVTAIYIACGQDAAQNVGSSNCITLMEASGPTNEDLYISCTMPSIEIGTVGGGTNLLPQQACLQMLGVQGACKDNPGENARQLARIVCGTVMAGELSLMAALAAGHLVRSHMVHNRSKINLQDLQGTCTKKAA
# [2] = target: T2, 3-hydroxy-3-methylglutaryl-coenzyme A reductase (Rattus norvegicus) (UniProt P51639); assay: (§1) Inhibition of HMG-CoA reductase compared to mevinolin.
# T2 sequence (whole entry): T1 sequence (P51639 whole entry)
# Outline: (§2)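 Solubilized, partially purified rat liver HMG-CoA reductase. IC50 from four or five inhibitor concentrations. Relative potency compared IC50 with mevinolin (set to 100), corrected for molecular weight.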
# [3] = target: T3, 3-hydroxy-3-methylglutaryl-coenzyme A reductase (Homo sapiens, UniProt P04035); assay: Inhibition of the incorporation of sodium [14C]acetate into cholesterol in HEP G2 cells.; format: functional, cell-based, HepG2
# T3 sequence (P04035 whole entry): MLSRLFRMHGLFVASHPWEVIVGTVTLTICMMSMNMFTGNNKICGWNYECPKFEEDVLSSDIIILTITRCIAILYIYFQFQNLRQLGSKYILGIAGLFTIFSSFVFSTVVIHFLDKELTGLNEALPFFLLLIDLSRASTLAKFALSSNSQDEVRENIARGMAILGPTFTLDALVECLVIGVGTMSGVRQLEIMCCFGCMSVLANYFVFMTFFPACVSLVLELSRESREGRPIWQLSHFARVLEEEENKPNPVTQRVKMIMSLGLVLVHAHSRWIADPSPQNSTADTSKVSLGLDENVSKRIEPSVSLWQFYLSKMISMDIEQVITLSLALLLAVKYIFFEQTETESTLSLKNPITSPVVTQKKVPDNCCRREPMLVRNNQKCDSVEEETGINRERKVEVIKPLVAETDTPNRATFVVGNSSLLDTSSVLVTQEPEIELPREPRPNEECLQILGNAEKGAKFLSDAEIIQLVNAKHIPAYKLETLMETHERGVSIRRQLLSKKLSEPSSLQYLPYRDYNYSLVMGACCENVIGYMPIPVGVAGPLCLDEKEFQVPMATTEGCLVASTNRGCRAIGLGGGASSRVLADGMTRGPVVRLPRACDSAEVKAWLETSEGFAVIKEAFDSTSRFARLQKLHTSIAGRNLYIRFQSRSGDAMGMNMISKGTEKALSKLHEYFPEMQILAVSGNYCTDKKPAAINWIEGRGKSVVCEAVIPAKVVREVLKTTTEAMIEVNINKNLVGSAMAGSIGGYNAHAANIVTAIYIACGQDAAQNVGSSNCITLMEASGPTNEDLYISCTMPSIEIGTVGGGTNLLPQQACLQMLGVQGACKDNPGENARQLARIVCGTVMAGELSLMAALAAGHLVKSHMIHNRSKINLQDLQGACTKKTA
# [4] = target: T4, 3-hydroxy-3-methylglutaryl-coenzyme A reductase (Homo sapiens) (UniProt P04035); assay: as §1; format: functional; outline: as §2
# T4 sequence (whole entry): T3 sequence (P04035 whole entry)
# Sus scrofa [5] = organism: Sus scrofa; assay: In vitro inhibition of Cu2+ catalyzed LDL oxidation; format: functional
# Outline: (§3)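 Porcine plasma LDL isolated by sequential ultracentrifugation (density 1.019-1.063 g/mL), dialysed against PBS pH 7.4, then diluted to 0.1 mg/mL protein. Preincubated 1 h at 37 °C under N2 with compound in ethanol. Oxidised with 5 μM Cu2+ for 2 h at 37 °C in air. Fluorescence read at ex 365/em 430 nm.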
# Sus scrofa [6] = organism: Sus scrofa; assay: Compound was tested for inhibition of Cu2+ catalyzed LDL oxidation and the potency relative to terbufucine was determined; format: functional; outline: as §3
# Rattus norvegicus [7] = organism: Rattus norvegicus; assay: In vitro inhibition of microsomal lipid peroxidation at 10e-5 M conc.; format: functional
# Outline: (§4)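 Rat liver microsomes in 50 mM Tris-HCl pH 7.4 with 100 mM KCl and 6.0 mM MgCl2, final protein 0.4 mg/mL. Peroxidation was started with ADP (2 mM)/FeCl3 (10 μM) plus an NADPH-regenerating system. Incubation 30 min at 37 °C with shaking. Thiobarbituric acid reactive substances were read at 535 nm.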
# Rattus norvegicus [8] = organism: Rattus norvegicus; assay: Compound was tested for inhibition of microsomal lipid peroxidation and the potency relative to terbufucine was determined; format: functional; outline: as §4
# Rattus norvegicus [9] = organism: Rattus norvegicus; assay: In vitro inhibition of microsomal lipid peroxidation; format: functional; outline: as §4
# Canis familiaris = assay: Tested in vivo for hypocholesterolemic activity by measuring its ability to decrease serum LDL-cholesterol, after oral administration of 25 mg/kg per day for 14 days in male Beagle dogs.; format: functional, Canis lupus familiaris
# Outline: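 Male beagle dogs (n = 4) given neat compound in gelatine capsules daily at 3:00 p.m.; controls received empty capsules. After an overnight fast, venous blood was drawn at 8:00 a.m. Serum lipoproteins were separated by ultracentrifugation (densities 1.006/1.063/1.21). LDL-cholesterol reported as % change versus control.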
# Rattus norvegicus [10] = assay: Compound was tested for effect on body weight after oral administration of 100 mg/kg in male rats.; format: functional
# Outline: (§5)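 Male HOE:WISKf (SPF 71) rats, initial body weight over 180 g, n = 10 per group, dosed once daily in the morning by gavage in polyethylene glycol 400 for 7 days; controls received vehicle. Fasted after last dose, bled retroorbitally 24 h later under mild ether. Liver and body weight recorded. Pooled group serum was ultracentrifuged into VLDL (<1.006), LDL (1.006-1.04) and HDL (1.04-1.21). Values are % change versus control.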
# Rattus norvegicus [11] = assay: Compound was tested for effect on body weight after oral administration of 30 mg/kg in male rats.; format: functional; outline: as §5
# Rattus norvegicus [12] = assay: Compound was tested for effect on liver weight after oral administration of 100 mg/kg in male rats.; format: functional; outline: as §5
# Rattus norvegicus [13] = assay: Compound was tested for effect on liver weight after oral administration of 30 mg/kg in male rats.; format: functional; outline: as §5
# Rattus norvegicus [14] = assay: Compound was tested for effect on serum HDL after oral administration of 100 mg/kg in male rats; format: functional; outline: as §5
# Rattus norvegicus [15] = assay: Compound was tested for effect on serum HDL after oral administration of 30 mg/kg in male rats; format: functional; outline: as §5
# Rattus norvegicus [16] = assay: Compound was tested for effect on serum LDL after oral administration of 100 mg/kg in male rats; format: functional; outline: as §5
# Rattus norvegicus [17] = assay: Compound was tested for effect on serum LDL after oral administration of 30 mg/kg in male rats; format: functional; outline: as §5
# Rattus norvegicus [18] = assay: Compound was tested for effect on serum VLDL after oral administration of 100 mg/kg in male rats; format: functional; outline: as §5
# Rattus norvegicus [19] = assay: Compound was tested for effect on serum VLDL after oral administration of 30 mg/kg in male rats; format: functional; outline: as §5
# Oryctolagus cuniculus [20] = assay: Tested in vivo for hypocholesterolemic activity by measuring its ability to decrease serum total cholesterol, after oral administration of 10 mg/kg body wt. per day in normolipidemic NZW rabbits; format: functional
# Outline: (§6)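 NZW rabbits (n = 5 or 6) dosed orally daily for 10 days. Serum total cholesterol reported as % change versus control. For 20 mg/kg, that dose was given on days 11-20 after 10 mg/kg, with the value read on day 20. Error given as SEM.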
# Rattus norvegicus [21] = assay: In vivo inhibition of hepatic cholesterol de novo synthesis in rat after oral administration of 5 mg/kg dose; format: functional
# Rattus norvegicus [22] = organism: Rattus norvegicus; assay: Potency relative to mevinolin was determined with respect to IC50. […]; format: functional
# Oryctolagus cuniculus [23] = assay: Tested in vivo for hypocholesterolemic activity by measuring its ability to decrease serum total cholesterol, after oral administration of 50 mg/kg body wt. per day in normolipidemic NZW rabbits; format: functional; outline: as §6
# [24] = target: T1, 3-hydroxy-3-methylglutaryl-coenzyme A reductase; assay: In vitro inhibition of solubilized HMG-CoA reductase in rat liver.
# Oryctolagus cuniculus [25] = assay: Tested in vivo for hypocholesterolemic activity by measuring its ability to decrease serum total cholesterol, after oral administration of 75 mg/kg body wt. per day in normolipidemic NZW rabbits; Very potent; format: functional, organism-based; design: dose 75 mg/kg, route oral
smiles,measurement,setting,value
CC(C)c1c(O)c(C(C)C)c(C(C)C)c(OCC(O)C[C@@H](O)CC(=O)[O-])c1-c1ccc(F)cc1.[Na+] (some centres not stated),IC50,[1],20 nM
same,Relative potency,[2],34
same,IC50,[3],5.6 nM
same,Relative potency,[4],900
same,IC50,Sus scrofa [5],1100 nM
same,Relative potency,Sus scrofa [6],10
same,inhibition,Rattus norvegicus [7],27%
same,Relative potency,Rattus norvegicus [8],< 0.1
CC(C)c1cc(Sc2ccc(F)cc2)cc(-c2ccc(F)cc2)c1O,IC50,Sus scrofa [5],1000 nM
same,Relative potency,Sus scrofa [6],11
same,IC50,Rattus norvegicus [9],3000 nM
same,inhibition,Rattus norvegicus [7],95%
same,Relative potency,Rattus norvegicus [8],3
CC(C)c1cc(-c2ccc(F)cc2)cc(-c2ccc(F)cc2)c1OCC(O)C[C@@H](O)CC(=O)[O-].[Na+] (some centres not stated),Change,Canis familiaris,3%
same,IC50,[1],17 nM
same,Relative potency,[2],43
same,IC50,[3],55 nM
same,Relative potency,[4],90
CC(C)c1cc(SC(C)(C)Sc2cc(-c3ccc(F)cc3)c(OCC(O)C[C@@H](O)CC(=O)[O-])c(C(C)C)c2)cc(-c2ccc(F)cc2)c1[O-].[Na+].[Na+] (some centres not stated),IC50,[1],30 nM
same,Relative potency,[2],15
same,IC50,[3],> 1700 nM
same,Relative potency,[4],< 3
same,Change,Rattus norvegicus [10],5%
same,Change,Rattus norvegicus [11],5%
same,Change,Rattus norvegicus [12],1%
same,Change,Rattus norvegicus [13],3%
same,Change,Rattus norvegicus [14],-3%
same,Change,Rattus norvegicus [15],13%
same,Change,Rattus norvegicus [16],-16%
same,Change,Rattus norvegicus [17],-26%
same,Change,Rattus norvegicus [18],13%
same,Change,Rattus norvegicus [19],12%
same,IC50,Rattus norvegicus [9],2700 nM
same,Relative potency,Rattus norvegicus [8],4
CC(C)c1cc(-c2ccc(F)cc2)c(OCC2C[C@@H](O)CC(=O)O2)c(C(C)C)c1 (some centres not stated),IC50,[3],1.8 nM
same,Relative potency,[4],250
same,Change,Oryctolagus cuniculus [20],-30%
same,Cholesterol,Rattus norvegicus [21],11.4%
same,Relative potency,Rattus norvegicus [22],103
O=C1C[C@H](O)CC(COc2c(Cl)cc(Cl)cc2CC2CCCCC2)O1 (some centres not stated),Change,Oryctolagus cuniculus [23],-11%
same,Cholesterol,Rattus norvegicus [21],36.4%
same,Relative potency,Rattus norvegicus [22],74
CC(C)c1cc(-c2ccc(F)cc2)c(/C=C/[C@@H](O)C[C@@H](O)CC(=O)[O-])c(C(C)C)n1.[Na+],IC50,[24],3 nM
same,IC50,Oryctolagus cuniculus [25],Very potent
Cc1cc(-c2ccccc2)nc(-c2ccc(F)cc2)c1/C=C/[C@@H](O)C[C@@H](O)CC(=O)O,IC50,[24],38 nM
CC(C)(Sc1cc(C(C)(C)C)c(O)c(C(C)(C)C)c1)Sc1cc(C(C)(C)C)c(O)c(C(C)(C)C)c1 [PROBUCOL],IC50,Sus scrofa [5],500 nM
same,Relative potency,Sus scrofa [6],22
same,Change,Rattus norvegicus [11],5%
same,Change,Rattus norvegicus [13],5%
same,Change,Rattus norvegicus [15],-11%
same,Change,Rattus norvegicus [17],-24%
same,Change,Rattus norvegicus [19],4%
